Rows were chosen to be rich in hits. Some 3.5% of all compounds tested hit in one or more screens of this group.
MrgX1 agonist: agonists of human MrgX1 receptor; Q96LB2; 0.44% of 310,000 active; MrgX1-HEK293 cells, Fluo-4 calcium fluorescence, agonist mode; stronger effect = higher value; B-score at 10 µM;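 active = calcium response B-score plate-corrected fluorescence ratio at least 3 library SD, with starting fluorescence B-score inside 5 SD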
Target sequence (Q96LB2 whole entry, looked up): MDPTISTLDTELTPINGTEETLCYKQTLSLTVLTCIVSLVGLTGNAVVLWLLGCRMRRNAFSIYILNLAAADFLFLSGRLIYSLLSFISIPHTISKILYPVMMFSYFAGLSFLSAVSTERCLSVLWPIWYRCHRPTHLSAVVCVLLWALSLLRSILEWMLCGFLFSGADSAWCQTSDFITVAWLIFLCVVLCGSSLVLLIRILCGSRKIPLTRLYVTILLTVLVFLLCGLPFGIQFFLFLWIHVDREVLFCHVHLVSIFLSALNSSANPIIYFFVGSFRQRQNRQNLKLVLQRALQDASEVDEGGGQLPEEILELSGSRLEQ
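times = overnight plating, then 30 min 37 °C plus 30 min room-temperature dye loading | assay system = stable human MrgX1 HEK293 cell line | input = fifteen thousand cells per well | signal = kinetic calcium dye fluorescence, Fluo-4 NW | dosing = compound delivered in addition one of three | read-out = B-scored fluorescence response ratio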
MrgX1 antagonist: blocks BAM8-22 activation of human MrgX1 receptor; MRGX1-HEK293 calcium flux, Fluo-4, BAM8-22 antagonism; stronger effect = lower value; B-score at 10 µM; Q96LB2; 1.3% of 310,000 active;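 active = calcium-response B-score plate-corrected more than 3 library SD below zero, starting fluorescence within 5 deviations, no agonist response on first addition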;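 also: peak minus trough fluorescence over baseline after final BAM8-22 challenge near maximal dose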
MrgX1 PAM: allosterically activates human MrgX1 receptor signaling | Q96LB2 | MrgX1-HEK293, Fluo-4 calcium flux, FDSS; stronger effect = higher value | 0.63% of 310,000 active | B-score at 10 µM;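 active = plate-corrected calcium response at least 3 library SD above typical, normal starting fluorescence, not activating the receptor alone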;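 also: compound read alongside a low EC10 to EC30 dose of BAM8-22 agonist; peak minus trough fluorescence over baseline measured at the second addition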
RGS4 act: potentiators or activators of RGS4; HEK293 M3R/inducible RGS4, carbachol calcium flux Fluo4; stronger effect = lower value; B-score at 10 µM; 0.92% of 310,000 active; AID 463111;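 active = B-score of the integrated calcium signal more than 4 SD below the library mean, with starting fluorescence not abnormally high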;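 also: negative B-score means reduced calcium response which marks RGS4 activation or potentiation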
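Assay system: Inducible-RGS4 HEK293 cells carrying M3 receptor | Schedule: Compound preincubation 20 min at room temperature before agonist | Signal: Kinetic calcium fluorescence imaging with Fluo4-AM dye, 2 µM | Read-out basis: B score from integrated fluorescence ratio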
RGS4 inh: inhibitors of human RGS4; P49798; HEK293 M3R/RGS4 inducible, Fluo-4 calcium flux; stronger effect = higher value; triggered by carbachol at its EC20; AID 463165; B-score at 10 µM; 0.45% of 310,000 active;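 active = B-score, a plate-corrected calcium signal, over three deviations above library mean, with baseline fluorescence within five deviations of library mean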;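 also: RGS4 expression induced by doxycycline in cells with stable M3 receptor; B-score is computed from the integrated fluorescence ratio over baseline after carbachol; higher B-score means a larger calcium signal and so more RGS4 inhibition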
Target sequence (P49798 whole entry, looked up): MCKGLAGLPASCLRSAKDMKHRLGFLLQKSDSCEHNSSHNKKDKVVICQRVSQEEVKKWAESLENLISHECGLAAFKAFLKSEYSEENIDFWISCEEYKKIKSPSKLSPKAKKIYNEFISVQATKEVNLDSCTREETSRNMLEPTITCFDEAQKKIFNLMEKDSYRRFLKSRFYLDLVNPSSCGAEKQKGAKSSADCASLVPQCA
MrgX1 antag conf: reconfirmed antagonist of human MrgX1 receptor signaling. MrgX1-HEK293, BAM8-22 calcium flux, Fluo-4; stronger effect = lower value. shares compounds with MrgX1 antagonist. 19% of 2,300 active. remaining BAM8-22 calcium response % of control (stronger effect = lower value), % at 10 µM. AID 602420;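 active = remaining agonist calcium response no higher than 100% minus 3 SD of agonist-only control wells, with starting fluorescence near control levels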;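 also: agonist BAM8-22 given at a near maximal EC90 to ECmax level; peak minus minimum fluorescence divided by baseline after agonist addition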
HEK293 Ca flux: activity in parental HEK293 cells lacking MrgX1 | shares compounds with MrgX1 antagonist | Fluo-4 calcium fluorescence, FDSS | fluorescence ratio F(max-min)/F0 at 10 µM | 2% of 4,000 active | AID 624111;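 active = duplicate-averaged calcium fluorescence ratio at least three times the standard deviation of buffer wells, a nonspecific response in parental cells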
HEK293 Ca counter: counter-screen for MrgX1 allosteric activators: effect in parental HEK293 cells | shares compounds with MrgX1 antagonist | parental HEK293 calcium flux, Fluo-4 fluorescence ratio; stronger effect = higher value | fluorescence ratio F(max-min)/F0 at 10 µM | 0.4% of 4,000 active | AID 624114;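 active = calcium fluorescence ratio, averaged over duplicates, at least 3 SD of the buffer-well ratio, meaning a nonspecific response in receptor-free cells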;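 also: untransfected parental HEK293 lacking MrgX1 used as counterscreen for MrgX1 allosteric activators; fluorescence change taken during the second addition on a kinetic imager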
HEK293 Ca cntr2: activity in parental HEK293 cells lacking MrgX1 receptor | shares compounds with MrgX1 antagonist | fluorescence ratio F(max-min)/F0 at 10 µM | Fluo-4 calcium fluorescence (FDSS); stronger effect = higher value | 8.7% of 4,000 active;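 active = calcium fluorescence ratio at least three times the spread of buffer wells, meaning a non-specific response in parental cells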
Numbers without * were called inactive; i = inactive; . = no result given.

SMILES | MrgX1 agonist | MrgX1 antagonist | MrgX1 PAM | RGS4 act | RGS4 inh | MrgX1 antag conf | HEK293 Ca flux | HEK293 Ca counter | HEK293 Ca cntr2
CCCCOc1ccc(OCCNC(=O)c2ccco2)cc1 | i | i | i | i | i | . | . | . | .
O=c1c2ccccc2nc(-c2ccccc2Cl)n1O | i | i | i | i | i | . | . | . | .
COc1ccc(-c2noc(N3CCCC(C(=O)Nc4ccc(F)cc4F)C3)n2)cc1 (stereo unspecified) | i | -4.6* | i | i | i | i | i | i | i
Cc1cccc(NS(=O)(=O)c2cc(C(=O)OCC(=O)Nc3cc(C)on3)ccc2C)c1 | i | -5* | i | i | i | i | i | i | i
Cc1c(CN2CCC(n3nccc3NC(=O)C3CCOC3)CC2)[nH]c2ccccc12 (stereo unspecified) | i | i | i | i | i | . | . | . | .
COc1ccc(OC)c(NC(=O)C23CC4CC(C2)CC(n2cnc(Br)n2)(C4)C3)c1 | i | -5.2* | i | i | i | i | i | i | i
Cc1nn(C)c(C)c1NS(=O)(=O)c1cccc(Br)c1 | i | -4.7* | i | i | i | i | i | i | i
CCOC(=O)c1ccc(NC(=O)c2ccccc2[N+](=O)[O-])cc1 | i | i | i | i | i | . | . | . | .
CCOC(=O)C1=C(CC)Nc2ccccc2N=C1NC(=O)Nc1ccc(Cl)c(Cl)c1 | i | -6.1* | i | i | i | 50%* | i | i | i
CNCCCOc1cccc(OC(C)C)c1 | i | -7.3* | i | i | i | i | i | i | i
C=C1CCN([C@@H](C)C(=O)OCc2cccc(C)c2)S(=O)(=O)c2ccccc21 | i | -11* | i | i | i | i | i | i | i
Cc1cccnc1NC(=S)NC(=O)c1cncc(Br)c1 | i | -4.6* | i | i | i | i | i | i | i
Clc1ccccc1Cn1nnc2c(NCC3CC3)ncnc21 | i | -7.5* | i | i | i | i | i | i | i
CCOc1cc(C(=O)NC(C)CCc2ccccc2)cc(OCC)c1OCC (stereo unspecified) | i | i | i | i | i | . | . | . | .
C=CCN(c1ccccc1)S(=O)(=O)c1ccc(Cl)c(C(=O)OCC(=O)N(C)C2CCS(=O)(=O)C2)c1 (stereo unspecified) | i | i | i | i | i | . | . | . | .
CCc1cccc(CC)c1NC(=O)CSc1nc2ccc(N3C(=O)C4C5C=CC(C5)C4C3=O)cc2s1 (stereo unspecified) | i | -8.2* | i | i | i | i | i | i | i
Cc1ccc2c(CN3CCC(C)CC3)cc(=O)oc2c1 | i | i | i | i | i | . | . | . | .
O=C(Nc1nnc(SCc2ccccc2)s1)c1cccc([N+](=O)[O-])c1 | i | i | i | i | i | . | . | . | .
Cc1ccc(NC(=O)COC(=O)C2CCC2)cc1S(=O)(=O)N1CCCCC1 | i | -5.4* | i | i | i | 84%* | i | i | i
COc1cccc(NC(=S)NC(=O)/C=C/c2ccc(F)cc2)c1 | i | i | i | i | i | . | . | . | .
Cc1ccc(/C(C#N)=C\c2ccc(N3CCOCC3)o2)cc1 | i | i | i | i | i | . | . | . | .
O=C(COc1ccc2c3c(c(=O)oc2c1)CCCC3)NCCCn1ccnc1 | i | i | i | i | i | . | . | . | .
COc1cc(NC(=S)N2CCCCC2C)c(OC)cc1Cl (stereo unspecified) | i | -6.5* | i | i | i | i | i | i | i
Cc1ccc(NC(=O)C(C)SCc2nc3sc(C)c(C)c3c(=O)[nH]2)nc1 (stereo unspecified) | i | i | i | i | i | . | . | . | .
Cn1c(=O)c2c(ncn2CCN(CCO)Cc2ccccc2)n(C)c1=O | i | -6.7* | i | i | i | 81%* | i | i | i
SMILES | MrgX1 agonist | MrgX1 antagonist | MrgX1 PAM | RGS4 act | RGS4 inh | MrgX1 antag conf | HEK293 Ca flux | HEK293 Ca counter | HEK293 Ca cntr2
COC(=O)c1cccc(NC(=O)CSc2nc3cccnc3n2C)c1 | i | -4.8* | i | . | . | 74%* | i | i | i
CNC(=O)C(C#N)(Cc1cc(C(C)=O)ccc1OC)Cc1cc(C(C)=O)ccc1OC | i | i | i | i | i | . | . | . | .
Cc1ccc(N2CCC(N3CCN(C)C(CCO)C3)CC2)cc1 (stereo unspecified) | i | -5* | i | i | i | i | i | i | i
N=c1n(Cc2ccccc2)c2ccccc2n1CC(O)c1ccccc1 (stereo unspecified) | i | -5.6* | i | i | i | i | i | i | i
COc1ccccc1-c1nnc(SC2CCc3ccccc3NC2=O)s1 (stereo unspecified) | i | -6.4* | i | i | i | i | i | i | i
Cc1cc(-c2csc3ncnc(N4CCN(C)CC4)c23)cc(C)c1C | i | -4.9* | i | i | i | i | i | i | i
CCN(C(=O)c1c(-c2ccccc2)noc1C)c1ccccc1 | i | -4.6* | i | i | i | i | i | i | i
OCC1(CCOc2ccccc2)CCN(C2Cc3ccccc3C2)CC1 | i | i | i | i | i | . | . | . | .
Cc1cccc(CN2C(=O)/C(=C\c3ccc(C(=O)NCCCN4CCN(C)CC4)cc3)Oc3ccccc32)c1 | i | i | i | i | i | . | . | . | .
O=C(O)c1cc2[nH]c3c(c2cc1Cl)CCCC3 | i | i | i | i | i | . | . | . | .
CC(/C=C/c1ccccc1)NC(N)=O (stereo unspecified) | i | -5.8* | i | i | i | i | i | i | i
CCc1ccc2c(c1)C(NC(C)=O)C(=O)N2CCN1CCOCC1 (stereo unspecified) | i | -9.7* | i | i | i | i | i | i | i
O=C(c1ccc2c(c1)OCO2)[C@@H]1[C@@H]2C(=O)N(C3CCCCC3)C(=O)[C@@H]2C2c3ccccc3C=CN21 (stereo partly specified) | . | . | . | i | i | . | . | . | .
CCN(CCNCC(O)COc1ccccc1C(C)C)c1cccc(C)c1 (stereo unspecified) | i | i | i | i | i | . | . | . | .
S=C(NCc1cccnc1)Nc1cc(Cl)cc(Cl)c1 | i | -5.1* | i | i | i | 72%* | i | i | 58*

From PubChem
